Source: ChEMBL document CHEMBL5149972, “Novel Antimalarial Tetrazoles and Amides Active against the Hemoglobin Degradation Pathway in Plasmodium falciparum” (J Med Chem, 2021)
Converted amounts (≈) assume the structure as drawn.

Columns and labels:
Plasmodium falciparum [1] = test: Antiplasmodial activity against drug resistant Plasmodium falciparum Dd2 infected in human RBC assessed as parasite growth inhibition incubated for 72 hrs by SYBR Green dye based fluorescence assay; assay type: functional, organism-based; conditions: Plasmodium falciparum, Dd2, Erythrocyte, 72 h
Outline: (§1)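 Blood-stage cultures at 2% hematocrit, human O+ RBCs, RPMI 1640 + 25 mM HEPES, 0.5% Albumax-I, 23 mM bicarbonate, 92 μM hypoxanthine. Start at 0.5% parasitemia; 72 h at 37°C, 5% CO₂; freeze-thaw, then SYBR Green in saponin/Triton lysis buffer, 4 h RT dark; fluorescence ex 485/em 535 nm. 10-point curves, technical duplicates or triplicates, final 0.5% DMSO; four-parameter fit gives EC₅₀; mean ± std dev of biological replicates.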

Plasmodium falciparum [2] = test: (§2) Antiplasmodial activity against Rac-N-(Pyridin-3-yl(1-(o-tolyl)-1H-tetrazol-5-yl)methyl)-N-(3-(trifluoromethyl)benzyl)Cyclopropanamine resistant Plasmodium falciparum 3D7 clone F2-A11 ring-stage parasite assessed as parasite growth inhibition incubated for 72 hrs by SYBR Green and MitoTracker Deep Red FM dye based flow cytometry; assay type: functional, organism-based
Outline: (§3)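 Clonal 3D7-A10 lines recovered after single-step selection; ring stages at 0.2% parasitemia, 1% hematocrit in RPMI-1640 with 0.5% Albumax. 72 h exposure to a 10-point 2-fold dilution series in duplicate with DMSO controls, final DMSO <0.5%. Survival read by flow cytometry, SYBR Green as nuclear stain and MitoTracker Deep Red FM as vital dye. EC₅₀ and EC₉₀ reported with fold shift relative to parental 3D7-A10.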

Plasmodium falciparum [3] = test: (§4) Antiplasmodial activity against chloroquine and pyrimethamine resistant Plasmodium falciparum K1 infected in human RBC assessed as parasite growth inhibition incubated for 72 hrs by SYBR Green dye based fluorescence assay; assay type: functional, organism-based; conditions: K1, Erythrocyte
Plasmodium falciparum [4] = test: Antiplasmodial activity against lab-derived […] resistant Plasmodium falciparum Dd2-PfeEF2 mutant infected in human RBC assessed as parasite growth inhibition incubated for 72 hrs by SYBR Green dye based fluorescence assay; assay type: functional, organism-based; conditions: Erythrocyte
Plasmodium falciparum [5] = test: Antiplasmodial activity against piperaquine and pyrimethamine resistant Plasmodium falciparum RF12 infected in human RBC assessed as parasite growth inhibition incubated for 72 hrs by SYBR Green dye based fluorescence assay; assay type: functional, organism-based; conditions: RF12, Erythrocyte
Plasmodium falciparum [6] = test: as §2, with “A10” for “F2-A11”; assay type: functional, organism-based
Outline: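 Resistant clonal lines were tested as ring stages at 0.2% parasitemia and 1% hematocrit in RPMI-1640 with 0.5% Albumax. A 10-point 2-fold dilution series was run in duplicate with DMSO controls, final DMSO <0.5%, for 72 h. Survival was read by flow cytometry with SYBR Green as nuclear stain and MitoTracker Deep Red as vital dye. EC50 and EC90 were derived.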

Plasmodium falciparum [7] = test: Antiplasmodial activity against Plasmodium falciparum mature stage V gametocyte assessed as inhibition of male gametocyte formation by luciferase reporter assay; assay type: functional, organism-based
Plasmodium falciparum [8] = test: as §4, with “piperaquine” for “pyrimethamine”, “Dd2-M343L mutant replaced with endogenous pfcrt locus with the recombinant Dd2 sequence and the PPQ resistance-conferring M343L at endogenous pfcrt Dd2 locus” for “K1”; assay type: functional, organism-based; conditions: Erythrocyte
Outline: (§5)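 Gene-edited Dd2 lines with the endogenous pfcrt locus replaced by zinc-finger nuclease editing. Concentration-response curves run with technical duplicates at each concentration; values are the average of two biological replicates, with std dev given where more replicates were collected.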

Plasmodium falciparum [9] = test: Antiplasmodial activity against chloroquine and pyrimethamine resistant Plasmodium falciparum Dd2 infected in human RBC assessed as parasite growth inhibition incubated for 72 hrs by SYBR Green dye based fluorescence assay; assay type: functional, organism-based; conditions: Dd2, Erythrocyte
Outline: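 O+ human RBCs at 2% hematocrit and 0.5% starting parasitemia, in RPMI 1640 with 25 mM HEPES, 0.5% Albumax-I, bicarbonate and hypoxanthine. Serial dilutions in triplicate, 0.5% DMSO final, 72 h at 37°C, 5% CO2. Frozen at −80°C, lysed with SYBR Green in saponin/Triton buffer for 4 h in the dark. Ex 485/em 535 nm. EC50 from four-parameter fit; biphasic fit where curves were biphasic.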

Plasmodium falciparum [10] = test: Antiplasmodial activity against asexual blood stage Plasmodium falciparum 3D7 infected in human RBC assessed as parasite growth inhibition incubated for 72 hrs by SYBR Green dye based fluorescence assay; assay type: functional, organism-based; conditions: Plasmodium falciparum, 3D7, Erythrocyte, 72 h; outline: as §1
Plasmodium falciparum [11] = test: Antiplasmodial activity against chloroquine resistant Plasmodium falciparum Dd2-GC03 mutant replaced with 3D7 pfcrt sequence at endogenous pfcrt Dd2 locus infected in human RBC assessed as parasite growth inhibition incubated for 72 hrs by SYBR Green dye based fluorescence assay; assay type: functional, organism-based; conditions: Erythrocyte; outline: as §5
Plasmodium falciparum [12] = test: Antiplasmodial activity against chloroquine and pyrimethamine resistant Plasmodium falciparum 7G8 infected in human RBC assessed as parasite growth inhibition incubated for 72 hrs by SYBR Green dye based fluorescence assay; assay type: functional, organism-based; conditions: 7G8, Erythrocyte
Plasmodium falciparum [13] = test: as §2, with “F2-H12” for “F2-A11”; assay type: functional, organism-based; outline: as §3
[14] = Kinetic solubility of compound in PBS at pH 2 by HPLC analysis; assay type: physicochemical; conditions: read-out: Kinetic_solubility
Plasmodium falciparum [15] = test: Antiplasmodial activity against Plasmodium falciparum mature stage V gametocyte assessed as inhibition of female gametocyte formation by luciferase reporter assay; assay type: functional, organism-based
Plasmodium falciparum [16] = test: Antiplasmodial activity against lab-derived MMV390048 resistant Plasmodium falciparum Dd2-Pfpi4K mutant infected in human RBC assessed as parasite growth inhibition incubated for 72 hrs by SYBR Green dye based fluorescence assay; assay type: functional, organism-based; conditions: Erythrocyte
Plasmodium falciparum [17] = test: Antiplasmodial activity against Plasmodium falciparum NF54 infected in human RBC assessed as parasite growth inhibition incubated for 72 hrs by SYBR Green dye based fluorescence assay; assay type: functional, organism-based; conditions: NF54, Erythrocyte
[18] = Kinetic solubility of compound in PBS at pH 6.5 by HPLC analysis; assay type: physicochemical; conditions: read-out: Kinetic_solubility
Hemozoin = test: Inhibition of Beta-hematin assessed as bis-pyridyl-Fe(III)PPIX complex formation incubated for 5 hrs by NP40 detergent-mediated colorimetric assay
Plasmodium falciparum [19] = test: Antiplasmodial activity against chloroquine, atovaquone and pyrimethamine resistant Plasmodium falciparum TM90C2B infected in human RBC assessed as parasite growth inhibition incubated for 72 hrs by SYBR Green dye based fluorescence assay; assay type: functional, organism-based; conditions: Erythrocyte
Plasmodium falciparum [20] = test: Antiplasmodial activity against lab-derived KAF156 resistant Plasmodium falciparum Dd2-Pfcarl mutant infected in human RBC assessed as parasite growth inhibition incubated for 72 hrs by SYBR Green dye based fluorescence assay; assay type: functional, organism-based; conditions: Erythrocyte
Plasmodium falciparum [21] = test: Antiplasmodial activity against lab-derived DSM265 resistant Plasmodium falciparum Dd2-PfDHODH mutant infected in human RBC assessed as parasite growth inhibition incubated for 72 hrs by SYBR Green dye based fluorescence assay; assay type: functional, organism-based; conditions: Erythrocyte
Plasmodium berghei = test: Antiplasmodial activity against liver stage Plasmodium berghei ANKA expressing GFP-Luc-SMCO infected in human HepG2-A16-CD81EGFP cells assessed as reduction in liver-stage development of luciferase-expressing parasite by luciferase reporter gene based bioluminescence assay; assay type: functional, organism-based
Outline: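 Pb-Luc (P. berghei ANKA-GFP-Luc-SMCON) sporozoites infect HepG2-A16-CD81EGFP cells in phenol red-free DMEM with 5% FBS, glutamine, penicillin/streptomycin; compounds scored for blocking liver-stage development by luciferase signal.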

Cc1ccccc1-n1nnnc1C(c1cccnc1)N(Cc1cccc(C(F)(F)F)c1)C1CC1 (racemic)
EC50 (Plasmodium falciparum [1]): 540 nM | EC50 (Plasmodium falciparum [2]; 3D7 clone F2-A11, 72 h): 670 nM | EC90 (Plasmodium falciparum [2]; 3D7 clone F2-A11, time 72 hrs): 1300 nM | EC50 (Plasmodium falciparum [3]): 360 nM | EC50 (Plasmodium falciparum [4]): 920 nM | EC50 (Plasmodium falciparum [5]): 610 nM | EC50 (Plasmodium falciparum [6]; 3D7 clone A10, 72 h): 300 nM | EC90 (Plasmodium falciparum [6]; 3D7 clone A10, time 72 hrs): 590 nM | EC50 (Plasmodium falciparum [7]): > 25000 nM | EC50 (Plasmodium falciparum [8]): 38000 nM | EC50 (Plasmodium falciparum [9]): 540 nM | EC50 (Plasmodium falciparum [10]): 380 nM | EC50 (Plasmodium falciparum [11]): 890 nM | EC50 (Plasmodium falciparum [12]): 180 nM | EC50 (Plasmodium falciparum [13]; 3D7 clone F2-H12, 72 h): 640 nM | EC90 (Plasmodium falciparum [13]; 3D7 clone F2-H12, time 72 hrs): 1300 nM | solubility kinetic [14]: 12 µg/mL (≈ 25.8 µM) | EC50 (Plasmodium falciparum [15]): > 25000 nM | EC50 (Plasmodium falciparum [16]): 750 nM | EC50 (Plasmodium falciparum [17]): 480 nM | solubility kinetic [18]: 1.5 µg/mL (≈ 3.23 µM) | IC50 (Hemozoin): 76000 nM | EC50 (Plasmodium falciparum [19]): 460 nM | EC50 (Plasmodium falciparum [20]): 650 nM | EC50 (Plasmodium falciparum [21]): 800 nM | EC50 (Plasmodium berghei): 7300 nM
